The list is not random: actives were taken first. Their share in the collection is about 2.3%.
TRPC4 agonist – opens the mouse TRPC4 cation channel; HEK293 TRPC4beta/mu-opioid, Fluo4 calcium fluorescence; stronger effect = higher value; B-score at 10 µM; hit rate 0.49% among 310,000; AID 2237; Q9QUQ5;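 active means B-score above 5 SD of library B-scores, and initial fluorescence ratio not above library mean plus 5 SD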;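 further: positive B-score marks a calcium rise read as TRPC4 activation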
Target sequence (Q9QUQ5 whole entry, looked up): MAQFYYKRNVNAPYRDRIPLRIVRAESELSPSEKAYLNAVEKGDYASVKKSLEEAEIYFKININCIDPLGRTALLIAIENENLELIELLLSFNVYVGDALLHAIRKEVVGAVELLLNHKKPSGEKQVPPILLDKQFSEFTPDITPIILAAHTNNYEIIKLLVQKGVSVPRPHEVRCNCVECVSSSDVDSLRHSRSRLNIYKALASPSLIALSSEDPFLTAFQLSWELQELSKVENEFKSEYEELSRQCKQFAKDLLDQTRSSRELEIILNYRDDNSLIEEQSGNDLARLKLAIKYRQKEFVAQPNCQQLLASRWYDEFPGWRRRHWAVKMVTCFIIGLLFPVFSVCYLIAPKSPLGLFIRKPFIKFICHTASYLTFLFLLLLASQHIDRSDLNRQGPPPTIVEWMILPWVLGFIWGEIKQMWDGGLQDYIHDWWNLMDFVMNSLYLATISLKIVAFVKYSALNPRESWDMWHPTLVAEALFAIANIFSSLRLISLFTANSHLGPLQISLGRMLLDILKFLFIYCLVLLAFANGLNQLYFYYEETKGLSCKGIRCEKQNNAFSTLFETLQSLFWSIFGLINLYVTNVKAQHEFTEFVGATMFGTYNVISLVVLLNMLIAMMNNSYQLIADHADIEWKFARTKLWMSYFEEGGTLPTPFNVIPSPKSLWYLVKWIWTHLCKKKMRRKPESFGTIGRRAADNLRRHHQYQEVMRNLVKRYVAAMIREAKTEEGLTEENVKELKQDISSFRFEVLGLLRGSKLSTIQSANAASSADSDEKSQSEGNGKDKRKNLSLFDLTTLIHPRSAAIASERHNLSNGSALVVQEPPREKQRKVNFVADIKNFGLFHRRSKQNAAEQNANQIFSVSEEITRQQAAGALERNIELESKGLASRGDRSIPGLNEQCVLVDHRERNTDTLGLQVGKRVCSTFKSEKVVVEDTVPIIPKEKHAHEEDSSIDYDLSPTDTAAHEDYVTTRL
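Assay system: HEK293 stable line with TRPC4beta plus mu-opioid receptor; schedule: 45 min room-temperature Fluo4 loading, 110 s read; technique: kinetic Fluo4 calcium fluorescence; evaluation: integrated baseline-normalised fluorescence ratio, converted to per-well B score; controls: buffer (low) and maximal DAMGO (high)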
TRPC6 activator – mouse TRPC6 channel activation; Q61143; HEK293-TRPC6 membrane potential dye fluorescence; stronger effect = higher value; B-score at 10 µM; hit rate 0.13% among 310,000; AID 2550;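 active means B-score of the integrated fluorescence ratio above library mean plus 3 SD, and starting fluorescence ratio within library mean plus 5 SD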;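 further: higher score means more depolarization so channel activation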
TRPC4 PAM – TRPC4 (mouse) allosteric potentiation. Q9QUQ5. HEK293 TRPC4beta/mu-opioid, DAMGO EC20, Fluo-4 Ca2+ flux; stronger effect = higher value. B-score at 10 µM. hit rate 0.42% among 310,000. AID 2227;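 active means B-score of calcium response area above 5 SD of library B-scores, with initial fluorescence ratio within 5 SD of library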;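 further: B-score of integrated fluorescence ratio over time as area under calcium response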
TRPC6 inh – inhibitors of mouse TRPC6 channel | HEK293-TRPC6, membrane potential dye, ACh-evoked depolarization; stronger effect = lower value | B-score at 10 µM | hit rate 1.1% among 310,000;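 active means B-score under library mean minus 3 SD, initial fluorescence not abnormally high, positive integrated signal ratio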;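 further: B-score derived from integrated fluorescence ratio over the kinetic read; more negative B-score means stronger inhibition of depolarization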
TRPC4 block – TRPC4 (mouse) channel inhibition; HEK293 TRPC4beta/mu-opioid, DAMGO-evoked Fluo4 calcium flux; stronger effect = lower value; B-score at 10 µM; hit rate 0.39% among 300,000;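 active means B-score over 3 SD under the library average, no early fluorescence shift, positive overall ratio signal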
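Assay system: HEK293 cells with stable TRPC4beta plus mu-opioid receptor expression. Dosing: single dose. Measured by: Fluo4 Ca2+ flux fluorescence. Also added: DAMGO in two steps, submaximal then maximal. Read-out: B score from integrated Fluo4 fluorescence ratio.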
TRPC4 spec 2 – mouse TRPC4 off-target activity of TRPC6 inhibitors, second screen; shares compounds with TRPC6 inh; HEK293 TRPC4/MOR, membrane potential dye fluorescence; channel activated by saturating DAMGO dose; inhibition, % at 10 µM; hit rate 42% among 920; AID 2776;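 active means compounds whose fluorescence signal differed from control wells by over 3 SD, either direction, in both duplicate plates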
TRPC4 spec – selectivity of TRPC6 inhibitors: effect on mouse TRPC4. shares compounds with TRPC6 inh. HEK293 TRPC4/mu-opioid, membrane potential fluorescence. activity change, negative = inhibition, % at 10 µM. hit rate 61% among 920. AID 2777;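 active means rise or fall in signal beyond 3 SD of buffer-only wells in both replicate plates, either sign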;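 further: integrated kinetic ratio of fluorescence range over baseline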
HEK293 MPD ctr 2-1 – parental HEK293 nonspecific activity of TRPC6 inhibitors, second screen; shares compounds with TRPC6 inh; parental HEK293 membrane potential dye fluorescence; maximal acetylcholine challenge after compound addition; signal change vs control, % at 10 µM; hit rate 31% among 920;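 active means membrane potential signal moving either way by over 3 SD of the maximum-effect control, in both duplicate plates, meaning non-specific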
HEK293 MPD ctr-1 – counter-screen for TRPC6 inhibitors: effect in parental HEK293 cells; shares compounds with TRPC6 inh; parental HEK293 membrane potential dye fluorescence; membrane potential signal change, % at 10 µM; hit rate 60% among 920;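 active means membrane potential signal shifting up or down by more than 3 SD of buffer-only wells, on both duplicate plates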
HEK293 MPD ctr-2 – checks TRPC6 modulator effects in parental HEK293 cells; shares compounds with TRPC6 inh; membrane potential dye fluorescence; membrane potential signal change, % at 10 µM; hit rate 51% among 2,400;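 active means membrane potential signal moves up or down beyond 5 SD from buffer-only wells, on both duplicate plates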
HEK293 MPD ctr 2-2 – second check of TRPC6 modulator effects in parental HEK293 cells. shares compounds with TRPC6 inh. membrane potential dye fluorescence; after compound, maximal acetylcholine stimulation. inhibition, % at 10 µM. hit rate 14% among 2,400. AID 488926;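 active means membrane potential signal drops by more than 5 SD from the mean control signal, in both duplicate plates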;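 further: plate controls were acetylcholine ECmax control wells for no effect and buffer only wells for full effect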
TRPC4 ctr mod – tests whether TRPC6 modulators also affect mouse TRPC4 | shares compounds with TRPC6 inh | HEK293 TRPC4/mu-opioid, membrane potential fluorescence | percent change from control (negative = decrease, positive = increase), % at 10 µM | hit rate 69% among 2,400;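 active means membrane potential signal moved up or down beyond 5 SD of buffer control wells, in both duplicate plates, actives on both sides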;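 further: plate controls were assay buffer wells for no effect and DAMGO maximal-effect wells for full effect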
TRPC4/MOR inh 2 – mouse TRPC4 off-target activity of TRPC6 modulators, second screen. shares compounds with TRPC6 inh. HEK293 TRPC4/mu-opioid, membrane potential dye fluorescence; stimulated with maximal-effect DAMGO. inhibition, % at 10 µM. hit rate 55% among 2,400. AID 488928;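 active means drop in membrane potential signal beyond 5 SD of the control wells in both duplicate plates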;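 further: TRPC4 counter screen for TRPC6 hits run under conditions tuned for TRPC6 not TRPC4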
TRPC6 block conf – mouse TRPC6 inhibitor confirmation; shares compounds with TRPC6 inh; HEK293-TRPC6, membrane potential dye, ACh-evoked depolarization; inhibition, % at 10 µM; hit rate 43% among 3,300; AID 488960;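 active means fluorescence ratio falls more than 5 SD below the full-stimulation control mean, in both duplicate runs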;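 further: integrated fluorescence ratio of peak minus minimum over baseline after agonist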
TRPC6 act confirm – mouse TRPC6 activator confirmation | AID 488961 | shares compounds with TRPC6 inh | activation, % at 10 µM | HEK293-TRPC6 membrane potential dye fluorescence, FDSS | hit rate 11% among 2,800;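 active means ratio signal rise beyond 5 SD above unstimulated control wells' mean, seen in both duplicate runs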;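 further: plate controls were buffer EC0 wells for no effect and acetylcholine ECmax response for full effect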
* marks the source's active call; other numbers are inactive results; i = inactive; . = no result shown.

SMILES | TRPC4 agonist | TRPC6 activator | TRPC4 PAM | TRPC6 inh | TRPC4 block | HEK293 MPD ctr-2 | HEK293 MPD ctr 2-2 | TRPC4 ctr mod | TRPC4/MOR inh 2 | TRPC6 block conf | TRPC6 act confirm | others
CN(C)CCCN1c2ccccc2Sc2ccccc21 | i | i | i | -6.4* | i | i | i | i | 58%* | 44%* | i
Nc1ccc(-c2cc3ccccc3oc2=O)cc1 | i | i | i | i | i | . | . | . | . | . | .
CCOC(=O)c1c(C)[nH]c(C(=O)OCC(=O)c2c(N)n(C)c(=O)n(C)c2=O)c1C | i | i | i | i | i | . | . | . | . | . | .
Cc1c(Cl)cccc1NC(=S)N(CCN(C)C)C(C)c1ccco1 (stereo not drawn) | i | i | i | i | i | . | . | . | . | . | .
CC(=O)c1c(C)nc2cc(Cl)ccc2c1N | i | i | i | -5.8* | i | -66%* | i | -12%* | 32%* | i | i
CCn1c(/C=C/N(C)c2ccccc2)[n+](CC)c2ccc(Cl)cc21 | i | i | i | -8.6* | i | . | . | . | . | 65%* | i | TRPC4 spec 2=i;TRPC4 spec=-29%*;HEK293 MPD ctr 2-1=24%*;HEK293 MPD ctr-1=-411%*
CC(=O)Nc1cccc(C(=O)N/N=C/c2ccc(F)cc2)c1 | i | i | i | i | i | . | . | . | . | . | .
CC(=O)/C(=N/Nc1ccccc1[N+](=O)[O-])N1CCCc2ccccc21 | i | i | i | -6.6* | i | i | i | i | 49%* | i | i
COCCNC(=S)N1CCCN(c2nc3cc(C)ccc3cc2C#N)CC1 | i | 12* | i | i | i | i | i | i | 34%* | . | 136%*
O=C(Nc1ccc(C2=NCCN2)cc1)c1ccc(C(=O)Nc2ccc(C3=NCCN3)cc2)c([N+](=O)[O-])c1 | i | 15* | i | i | i | 440%* | i | 70%* | i | i | 193%*
CN(C)c1ccc(NC(=O)CSc2nc(C3CC3)nc3ccccc23)cc1 | i | i | i | i | i | . | . | . | . | . | .
O=C(Nc1cccc(S(=O)(=O)C(F)F)c1)c1ccc(Cl)c(S(=O)(=O)N2CCOCC2)c1 | i | i | i | -6.1* | i | i | i | i | i | i | i
CCOC(=O)NN1C(=O)c2ccccc2NC1c1cccs1 (stereo not drawn) | i | i | i | i | i | . | . | . | . | . | .
N=c1c(S(=O)(=O)c2ccccc2)cc2c(=O)n3ccccc3nc2n1CCCN1CCOCC1 | i | i | i | -5.5* | i | -142%* | i | -41%* | 51%* | 50%* | i
Oc1ccc(Nc2nc(N3CCCC3)c3ccccc3n2)cc1 | i | i | i | -11* | -6* | . | . | . | . | 71%* | i | TRPC4 spec 2=56%*;TRPC4 spec=-19%*;HEK293 MPD ctr 2-1=32%*;HEK293 MPD ctr-1=-262%*
O=C(CCN1C(=O)S/C(=C\c2ccc(F)cc2)C1=O)Nc1ccc(O)cc1C(=O)O | i | i | i | i | i | . | . | . | . | . | .
CCOC(=O)C[C@H]1c2cc(F)ccc2S(=O)(=O)N1C1CCCC1 | i | i | i | i | i | . | . | . | . | . | .
COc1ccc(-c2n[nH]c(C)c2-c2cc(OC)ccc2O)cc1 | i | i | i | -6* | i | i | i | i | i | i | i
COc1ccc(-n2nc(C(N)=O)nc2-c2ccccc2)cc1 | i | i | i | -5.8* | i | i | i | i | i | 48%* | .
COc1ccc(-c2cc(C(F)(F)F)nc(-n3ccnc3)n2)cc1 | i | i | i | i | i | . | . | . | . | . | .
CCOC(=O)COc1ccccc1/C=N\NC(=O)c1cc2c(ccc3ccccc32)o1 | i | i | i | i | i | . | . | . | . | . | .
Cc1ccc(S(=O)(=O)N2CCCC(C(=O)NCCc3ccccc3)C2)cc1 (stereo not drawn) | i | i | i | i | i | . | . | . | . | . | .
CCOC(=O)c1[nH]c2ccc(OC)cc2c1NC(=O)/C=C/c1ccc2c(c1)OCO2 | i | i | i | i | i | . | . | . | . | . | .
COc1ccc(C(=O)Nc2c(-c3ccccc3)nc3ccccn23)c(OC)c1 | i | 20* | i | i | i | i | i | 12%* | 28%* | i | i
